Laboratory results: ChEMBL document CHEMBL1121552, “Glycolipids as potential immunologic adjuvants” (1980)
Active and inactive are the calls of the source. No cut-off for these calls is given here.

What was measured:
Type in all cases: functional
[1] = organism: Mus musculus; test: Geometric mean titer of mice receiving 5 ug compound along with vaccine was determined after 21 days
Outline: (§1)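 ICR/Ha mice, groups of eight, were injected with an influenza hemagglutinin antigen vaccine plus adjuvant. Hemagglutination-inhibition antibody was assayed in sera taken 21 days post-injection. Titer is the reciprocal of the serum dilution, reported as the group geometric mean.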

[2] = organism: Mus musculus; test: Geometric mean titer of mice receiving 50 ug compound along with vaccine was determined after 21 days; outline: as §1
[3] = organism: Mus musculus; test: Mitogenic activity is evaluated in vitro against splenocyte culture from C58 mice; mitogenic
Outline: (§2)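 Washed splenocytes from C58 mice were plated at 6 x 10^5 viable lymphocytes per well in RPMI 1640 with 10% fetal calf serum. Compound dilutions were added with Con A, E. coli LPS, or medium alone and incubated at 37 °C for 3-4 days. [3H]thymidine was then added, and cells were harvested 4 h later. Counts are geometric means of four replicate wells.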

[4] = organism: Mus musculus; test: Mitogenic activity is evaluated in vitro against splenocyte culture from C58 mice; NA means no activity; outline: as §2

Row | Structure (SMILES) | Activity [1] | Activity [2] | Activity [3] | Activity [4]
1 | CCCCCCCC/C=C\CCCCCCCCSC1OC(C)C(O)C(O)C1O (stereo unspecified) | 61.69 | – | – | –
2 | CC1OC(SCCCc2ccc(C(F)(F)C(F)(F)c3ccccc3)cc2)C(O)C(O)C1O (stereo unspecified) | 33.64 | – | – | –
3 | CC(=O)N[C@H]1C(O)O[C@H](CO)[C@@H](O)[C@@H]1O[C@H](C)C(=O)N[C@@H](C)C(=O)N[C@H](CCC(=O)O)C(N)=O (stereo partly specified) [MURAMYL DIPEPTIDE] | – | 40 | Mitogenic | –
4 | CC(C)CCCC(C)C1CCC2C3CC=C4CC(OCCC#CCCSC5OC(C)C(O)C(O)C5O)CCC4(C)C3CCC12C (stereo unspecified) | – | 33.64 | – | inactive
5 | CC1OC(SCCC23C[C@H]4C[C@@H](C2)C[C@@H](C3)C4)C(O)C(O)C1O (stereo partly specified) | 47.57 | – | – | –
6 | CC(C)CCCC(C)C1CCC2C3CC=C4CC(OCCCCCCSC5OC(C)C(O)C(O)C5O)CCC4(C)C3CCC12C (stereo unspecified) | 28.28 | – | – | inactive
7 | CC(C)CCC[C@@H](C)[C@H]1CC[C@H]2[C@@H]3CC=C4C[C@@H](OCCCCCCS[C@@H]5O[C@@H](CO)[C@@H](O[C@@H]6O[C@@H](CO)[C@H](O)[C@H](O)[C@@H]6O)[C@H](O)[C@@H]5O)CC[C@]4(C)[C@H]3CC[C@]12C | – | 40 | – | inactive
